Test system: BC
Experiment: Cytotoxicity against human breast cancer cells.
Format: functional, cell-based
Conditions: not given

Structure (SMILES)	IC50 [µM]
CCCCCCc1nc(N)nc(N)c1-c1ccccc1	268
Nc1nc(N)c(-c2cccc(Cl)c2)c(CCOCCCOc2ccccc2)n1	6.1
CCc1nc(N)nc(N)c1-c1ccc(C(C)(C)C)cc1	56

Target: Bifunctional dihydrofolate reductase-thymidylate synthase (Plasmodium falciparum K1) (UniProt P13922)
Experiment: Inhibition of Plasmodium falciparum wild-type dihydrofolate reductase (DHFR) relative to Pyrimethamine.
Conditions: not given

Chain of Bifunctional dihydrofolate reductase-thymidylate synthase (Plasmodium falciparum K1) (P13922 whole entry, looked up): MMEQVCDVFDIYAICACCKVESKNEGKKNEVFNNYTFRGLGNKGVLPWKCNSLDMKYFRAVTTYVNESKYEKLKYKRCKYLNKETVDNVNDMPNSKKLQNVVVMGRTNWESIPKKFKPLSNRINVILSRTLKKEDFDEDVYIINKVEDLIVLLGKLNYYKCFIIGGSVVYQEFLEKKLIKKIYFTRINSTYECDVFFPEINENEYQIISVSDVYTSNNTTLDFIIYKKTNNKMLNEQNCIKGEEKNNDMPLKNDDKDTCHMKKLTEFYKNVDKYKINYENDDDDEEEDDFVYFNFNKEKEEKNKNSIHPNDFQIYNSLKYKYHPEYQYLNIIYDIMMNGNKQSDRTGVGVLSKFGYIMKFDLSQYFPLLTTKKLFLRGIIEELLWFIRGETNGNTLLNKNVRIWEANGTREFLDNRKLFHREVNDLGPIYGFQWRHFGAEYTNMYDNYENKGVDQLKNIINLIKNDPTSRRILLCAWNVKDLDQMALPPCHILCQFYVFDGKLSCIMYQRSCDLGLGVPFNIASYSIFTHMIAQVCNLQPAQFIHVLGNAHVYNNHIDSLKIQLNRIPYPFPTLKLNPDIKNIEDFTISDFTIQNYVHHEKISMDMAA

Structure (SMILES)	Relative activity
CCCCCCc1nc(N)nc(N)c1-c1ccccc1	0.5
Nc1nc(N)c(-c2cccc(Cl)c2)c(CCOCCCOc2ccccc2)n1	0.7

Target: Bifunctional dihydrofolate reductase-thymidylate synthase (Plasmodium falciparum K1) (UniProt P13922)
Experiment: Inhibition of the wild-type dihydrofolate reductase (DHFR) relative to Pyr.
Conditions: not given
Procedure, shortened: (§1)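 Assayed at 25 °C in 50 mM TES pH 7.0, 75 mM β-mercaptoethanol, 1 mg/mL BSA, with 100 µM H2folate and 100 µM NADPH. A340 was followed. Ki was derived from IC50 = Ki(1+[S]/Km), assuming competitive inhibition.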

Structure (SMILES)	Relative activity
CCc1nc(N)nc(N)c1-c1ccc(C(C)(C)C)cc1	1

Target: Bifunctional dihydrofolate reductase-thymidylate synthase (Plasmodium falciparum K1, UniProt P13922)
Sequence (P13922 whole entry): as the sequence (P13922 whole entry, looked up) above
Experiment: Inhibition of the C59R+S108N mutant of dihydrofolate reductase (DHFR)
Conditions: not given
Procedure, shortened: (§2)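 Assay at 25 °C: 50 mM TES pH 7.0, 75 mM β-mercaptoethanol, 1 mg/mL BSA, 100 µM H2folate and 100 µM NADPH. NADPH oxidation followed at 340 nm. Ki derived from IC50 as Ki(1+[S]/Km), assuming competitive inhibition.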

Structure (SMILES)	Ki [µM]
CCCCCCc1nc(N)nc(N)c1-c1ccccc1	0.0007
Nc1nc(N)c(-c2cccc(Cl)c2)c(CCOCCCOc2ccccc2)n1	0.0019
CCc1nc(N)nc(N)c1-c1ccc(C(C)(C)C)cc1	0.127

Target: Bifunctional dihydrofolate reductase-thymidylate synthase (Plasmodium falciparum K1, UniProt P13922, S108N)
Sequence (P13922 whole entry, looked up, stated change not applied): as the sequence (P13922 whole entry, looked up) above
Experiment: Inhibition of the S108N mutant of dihydrofolate reductase (DHFR)
Conditions: not given
Procedure, shortened: as §2

Structure (SMILES)	Ki [µM]
CCCCCCc1nc(N)nc(N)c1-c1ccccc1	0.0012
Nc1nc(N)c(-c2cccc(Cl)c2)c(CCOCCCOc2ccccc2)n1	0.0018
CCc1nc(N)nc(N)c1-c1ccc(C(C)(C)C)cc1	0.0662

Target: Bifunctional dihydrofolate reductase-thymidylate synthase (Plasmodium falciparum K1) (UniProt P13922)
Experiment: Inhibition of the C59R+S108N mutant of dihydrofolate reductase (DHFR) relative to Pyr.
Conditions: not given
Procedure, shortened: as §1

Structure (SMILES)	Relative activity
CCc1nc(N)nc(N)c1-c1ccc(C(C)(C)C)cc1	2.4

Target: Bifunctional dihydrofolate reductase-thymidylate synthase (Plasmodium falciparum K1) (UniProt P13922)
Experiment: Inhibition of the S108N mutant of dihydrofolate reductase (DHFR) relative to Pyr.
Conditions: not given
Procedure, shortened: as §1

Structure (SMILES)	Relative activity
CCc1nc(N)nc(N)c1-c1ccc(C(C)(C)C)cc1	2.3

Target: T1, Dihydrofolate reductase (Homo sapiens, UniProt P00374)
T1 sequence (P00374 whole entry): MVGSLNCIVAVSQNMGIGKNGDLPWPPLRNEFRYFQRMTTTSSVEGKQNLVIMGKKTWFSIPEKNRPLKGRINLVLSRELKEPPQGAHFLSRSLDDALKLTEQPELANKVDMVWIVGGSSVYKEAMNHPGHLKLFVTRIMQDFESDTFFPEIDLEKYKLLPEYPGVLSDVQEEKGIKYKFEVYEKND
Experiment: Cytotoxicity by selective inhibition against human dihydrofolate reductase (DHFR).
Conditions: not given

Structure (SMILES)	Ki [µM]
CCCCCCc1nc(N)nc(N)c1-c1ccccc1	15

Test system: KB
Experiment: Cytotoxicity against human epidermoid carcinoma KB cell.
Format: functional, cell-based
Conditions: not given

Structure (SMILES)	IC50 [µM]
CCCCCCc1nc(N)nc(N)c1-c1ccccc1	113
Nc1nc(N)c(-c2cccc(Cl)c2)c(CCOCCCOc2ccccc2)n1	8.1
CCc1nc(N)nc(N)c1-c1ccc(C(C)(C)C)cc1	87

Test system: Plasmodium falciparum
Experiment: Relative antiplasmodial activity (IC50) compared to Pyr against Plasmodium falciparum K1CB1 DHFR double-mutant (C59R/S108N)
Format: functional
Conditions: not given

Structure (SMILES)	Relative activity
CCc1nc(N)nc(N)c1-c1ccc(C(C)(C)C)cc1	0.1

Test system: Plasmodium falciparum
Experiment: In vitro relative antiplasmodial activity (IC50) compared to Pyr against Plasmodium falciparum TM4/8.2 wild-type
Format: functional
Conditions: not given

Structure (SMILES)	Relative activity
CCc1nc(N)nc(N)c1-c1ccc(C(C)(C)C)cc1	7.5

Test system: Plasmodium falciparum
Experiment: In vitro antiplasmodial activity (IC50) against Plasmodium falciparum wtTM4/8.2
Format: functional, organism-based
Conditions: not given

Structure (SMILES)	IC50 [µM]
CCCCCCc1nc(N)nc(N)c1-c1ccccc1	0.06
Nc1nc(N)c(-c2cccc(Cl)c2)c(CCOCCCOc2ccccc2)n1	0.4
CCc1nc(N)nc(N)c1-c1ccc(C(C)(C)C)cc1	0.6

Test system: Vero
Experiment: (§3) Cytotoxicity by the selective inhibition against African green monkey kidney […] (vero cells).
Conditions: Chlorocebus sabaeus

Structure (SMILES)	IC50 [µM]
CCCCCCc1nc(N)nc(N)c1-c1ccccc1	55

Test system: Vero
Experiment: as §3
Format: functional, cell-based
Conditions: Chlorocebus sabaeus

Structure (SMILES)	IC50 [µM]
Nc1nc(N)c(-c2cccc(Cl)c2)c(CCOCCCOc2ccccc2)n1	15
CCc1nc(N)nc(N)c1-c1ccc(C(C)(C)C)cc1	100

Test system: Bifunctional dihydrofolate reductase-thymidylate synthase (Plasmodium falciparum K1), P13922 [UNDEFINED MUTATION]
Sequence (P13922 whole entry, looked up, stated change not applied): as the sequence (P13922 whole entry, looked up) above
Experiment: Ratio of Inhibition of the S108N mutant of dihydrofolate reductase (DHFR) to inhibition of wild type dihydrofolate reductase.
Conditions: not given

Structure (SMILES)	Ratio
CCCCCCc1nc(N)nc(N)c1-c1ccccc1	4
Nc1nc(N)c(-c2cccc(Cl)c2)c(CCOCCCOc2ccccc2)n1	4.5
CCc1nc(N)nc(N)c1-c1ccc(C(C)(C)C)cc1	110

Test system: Plasmodium falciparum
Experiment: IC50 ratio against Plasmodium falciparum K1CB1/TM4
Format: functional
Conditions: not given

Structure (SMILES)	Ratio
CCCCCCc1nc(N)nc(N)c1-c1ccccc1	21.7
Nc1nc(N)c(-c2cccc(Cl)c2)c(CCOCCCOc2ccccc2)n1	8.3
CCc1nc(N)nc(N)c1-c1ccc(C(C)(C)C)cc1	6.5

Test system: not listed separately
Experiment: Safety ratio is cytotoxicity to BC cells/IC50 K1
Format: toxicity, cell-based
Conditions: human, BC cells (breast cancer); read-out: Safety ratio
Procedure, shortened: (§4)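 Safety ratio is the mammalian-cell cytotoxicity IC50 (vero, KB or BC cells) divided by the antiplasmodial IC50 against P. falciparum K1CB1 (C59R+S108N DHFR). Parasites were grown in human erythrocytes (1.5% suspension, 1-2% parasitemia) at 37 °C, 3% CO2, with drug dilutions at 0.1% DMSO final. After 24 h, [3H]hypoxanthine was added for a further 18-24 h. IC50 came from sigmoidal incorporation curves.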

Structure (SMILES)	selectivity ratio
Nc1nc(N)c(-c2cccc(Cl)c2)c(CCOCCCOc2ccccc2)n1	1.8

Test system: not listed separately
Experiment: Safety ratio is cytotoxicity to BC cells/IC50 K1.
Format: toxicity, cell-based
Conditions: human, BC cells (breast cancer); read-out: Safety ratio
Procedure, shortened: (§5)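 Ratio of the cytotoxicity IC50 (vero, KB or BC cells, Skehan protocol) to the antiplasmodial IC50 against K1CB1 (C59R+S108N DHFR). […] Label was added at 24 h and cultures ran a further 18-24 h. Final DMSO was 0.1%.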

Structure (SMILES)	selectivity ratio
CCCCCCc1nc(N)nc(N)c1-c1ccccc1	206
CCc1nc(N)nc(N)c1-c1ccc(C(C)(C)C)cc1	14.4

Test system: not listed separately
Experiment: Safety ratio is cytotoxicity to KB cells/IC50 K1.
Format: toxicity, cell-based
Conditions: human, KB cells (epidermoid carcinoma); read-out: Safety ratio
Procedure, shortened: as §5

Structure (SMILES)	selectivity ratio
CCCCCCc1nc(N)nc(N)c1-c1ccccc1	87
Nc1nc(N)c(-c2cccc(Cl)c2)c(CCOCCCOc2ccccc2)n1	2.5
CCc1nc(N)nc(N)c1-c1ccc(C(C)(C)C)cc1	22

Test system: not listed separately
Experiment: Safety ratio is cytotoxicity to KB cells/IC50 TM4.
Format: toxicity, cell-based
Conditions: human, KB cells (epidermoid carcinoma); read-out: Safety ratio
Procedure, shortened: (§6)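 Ratio of the cytotoxicity IC50 (KB or BC cells, Skehan protocol) to the antiplasmodial IC50 against TM4/8.2 (wild-type DHFR). […] Label was added after 24 h and cultures ran a further 18-24 h.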

Structure (SMILES)	selectivity ratio
CCCCCCc1nc(N)nc(N)c1-c1ccccc1	1880
Nc1nc(N)c(-c2cccc(Cl)c2)c(CCOCCCOc2ccccc2)n1	20
CCc1nc(N)nc(N)c1-c1ccc(C(C)(C)C)cc1	145

Test system: not listed separately
Experiment: Safety ratio is cytotoxicity to vero cells/IC50 K1.
Format: toxicity, cell-based
Conditions: monkey, read-out: Safety ratio
Procedure, shortened: as §5

Structure (SMILES)	selectivity ratio
CCCCCCc1nc(N)nc(N)c1-c1ccccc1	41
Nc1nc(N)c(-c2cccc(Cl)c2)c(CCOCCCOc2ccccc2)n1	4.5

Test system: not listed separately
Experiment: Safety ratio is cytotoxicity to vero cells/IC50 KI.
Format: toxicity, cell-based
Conditions: monkey, read-out: Safety ratio
Procedure, shortened: as §4

Structure (SMILES)	selectivity ratio
CCc1nc(N)nc(N)c1-c1ccc(C(C)(C)C)cc1	26

Test system: Plasmodium falciparum
Experiment: Safety ratio as cytotoxicity in vero cells relative to IC50 TM4
Format: functional
Conditions: not given

Structure (SMILES)	Safety ratio
CCCCCCc1nc(N)nc(N)c1-c1ccccc1	857
Nc1nc(N)c(-c2cccc(Cl)c2)c(CCOCCCOc2ccccc2)n1	38
CCc1nc(N)nc(N)c1-c1ccc(C(C)(C)C)cc1	172

Test system: Bifunctional dihydrofolate reductase-thymidylate synthase (Plasmodium falciparum K1), P13922 [UNDEFINED MUTATION]
Experiment: Ratio of Inhibition of the C59R+S108N mutant of dihydrofolate reductase (DHFR) to inhibition of wild type dihydrofolate reductase.
Conditions: not given

Structure (SMILES)	Ratio
CCCCCCc1nc(N)nc(N)c1-c1ccccc1	2.3
Nc1nc(N)c(-c2cccc(Cl)c2)c(CCOCCCOc2ccccc2)n1	4.7
CCc1nc(N)nc(N)c1-c1ccc(C(C)(C)C)cc1	212

Test system: not listed separately
Experiment: Safety ratio is cytotoxicity to BC cells/IC50 TM4.
Format: toxicity, cell-based
Conditions: human, BC cells (breast cancer); read-out: Safety ratio
Procedure, shortened: as §6

Structure (SMILES)	selectivity ratio
CCCCCCc1nc(N)nc(N)c1-c1ccccc1	4470
Nc1nc(N)c(-c2cccc(Cl)c2)c(CCOCCCOc2ccccc2)n1	15
CCc1nc(N)nc(N)c1-c1ccc(C(C)(C)C)cc1	93.3
